Data from ChEMBL document CHEMBL1152410, “Cytotoxic pentacyclic triterpenoids from Combretum sundaicum and Lantana camara as inhibitors of Bcl-xL/BakBH3 domain peptide interaction” (J Nat Prod, 2009).
pIC50, pKi: −log10 of the molar value.

Experiments:
[1] = system: KB; assay: Cytotoxicity against human KB cells; format: functional, cell-based
Procedure, shortened: (§1)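 Cell growth-inhibition assay run by a previously published procedure, with Taxotere as the reference compound.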

[2] = molecular target: Bcl-2-like protein 1 (Homo sapiens, UniProt Q07817); assay: Binding affinity to Bcl-xL by fluorescein-labeled Bak-BH3 peptide competition binding assay
Procedure, shortened: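 Fluorescence polarization displacement: test compound competes with fluorescein-labeled Bak BH3-domain peptide for binding to Bcl-xL. Ki is derived as the dissociation constant at equilibrium against this reference ligand. Unlabeled Bak(BH3) peptide and a substituted terphenyl derivative serve as positive controls. Runs are done in duplicate.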

[3] = system: HCT-116; assay: Cytotoxicity against human HCT116 cells; format: functional, cell-based; procedure, shortened: as §1
[4] = system: MCF7; assay: Cytotoxicity against human MCF7 cells; format: functional, cell-based; procedure, shortened: as §1
[5] = system: L1210; assay: Cytotoxicity against mouse L1210 cells; format: functional, cell-based; procedure, shortened: as §1

Sequence of Bcl-2-like protein 1 (Q07817 whole entry): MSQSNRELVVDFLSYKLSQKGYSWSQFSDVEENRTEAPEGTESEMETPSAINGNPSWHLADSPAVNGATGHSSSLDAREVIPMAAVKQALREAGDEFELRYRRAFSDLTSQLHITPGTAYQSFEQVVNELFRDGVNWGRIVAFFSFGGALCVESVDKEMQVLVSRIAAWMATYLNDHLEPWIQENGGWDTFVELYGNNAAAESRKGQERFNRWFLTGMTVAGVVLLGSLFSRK

Compound | pIC50 [1] | pKi [2] | pIC50 [3] | pIC50 [4] | pIC50 [5]
CC(=O)OC[C@]1(C)[C@@H](OC(C)=O)C[C@H](O[C@@H]2O[C@@H](C)[C@H](O)[C@@H](O)[C@H]2O)[C@]2(C)[C@H]3CC=C4[C@H]5C[C@](C)(C(=O)O)CC[C@]5(C)CC[C@@]4(C)[C@]3(C)CC[C@@H]12 | 5.09 | 5.14 | 5.10 | 4.98 | 
CC(=O)OC[C@]1(C)[C@@H](OC(C)=O)C[C@H](O)[C@]2(C)[C@H]3CC=C4[C@H]5C[C@](C)(C(=O)O)CC[C@]5(C)CC[C@@]4(C)[C@]3(C)CC[C@@H]12 | 5.27 | 4.75 | 5.33 | 5.22 | 
COC(=O)[C@]1(C)CC[C@]2(C)CC[C@]3(C)C(=CC[C@@H]4[C@@]5(C)[C@@H](O[C@@H]6O[C@@H](C)[C@H](O)[C@@H](O)[C@H]6O)C[C@H](O)[C@@](C)(COC(C)=O)[C@@H]5CC[C@]43C)[C@H]2C1 | 6.15 | < 4.00 | 6.40 | 6.30 | 
CC(C)=CC(=O)O[C@@H]1CC(C)(C)C[C@@H]2C3=CC[C@@H]4[C@@]5(C)CCC(=O)[C@](C)(CO)[C@@H]5CC[C@@]4(C)[C@]3(C)CC[C@]21C(=O)O | 4.45 | 5.28 | 4.94 | 4.37 | 4.91
COC(=O)[C@]1(C)CC[C@]2(C)CC[C@]3(C)C(=CC[C@@H]4[C@@]5(C)[C@@H](O[C@@H]6O[C@@H](C)[C@H](O)[C@@H](O)[C@H]6O)C[C@H](OC(C)=O)[C@@](C)(COC(C)=O)[C@@H]5CC[C@]43C)[C@H]2C1 | 6.05 | < 4.00 | 6.52 | 6.22 | 
COC(=O)[C@]1(C)CC[C@]2(C)CC[C@]3(C)C(=CC[C@@H]4[C@@]5(C)[C@@H](O)C[C@H](O)[C@@](C)(COC(C)=O)[C@@H]5CC[C@]43C)[C@H]2C1 | 5.54 | < 4.00 | 5.77 | 5.34 | 
CC(=O)O[C@@]12CO[C@@H]1C[C@H](O)[C@@]1(C)C(=O)[C@H](O)C3=C(C)[C@@H](OC(=O)[C@H](O)[C@@H](NC(=O)OC(C)(C)C)c4ccccc4)C[C@@](O)([C@@H](OC(=O)c4ccccc4)[C@H]21)C3(C)C [DOCETAXEL] | 9.82 |  | 8.92 | 9.15 | 
C/C=C(/C)C(=O)O[C@@H]1CC(C)(C)C[C@@H]2C3=CC[C@@H]4[C@@]5(C)CCC(=O)[C@](C)(CO)[C@@H]5CC[C@@]4(C)[C@]3(C)CC[C@]21C(=O)O [ICTEROGENIN] | 4.82 | 5.12 | 5.24 | 4.95 | 5.17
C/C=C(/C)C(=O)O[C@@H]1CC(C)(C)C[C@H]2C3=CC[C@@H]4[C@@]5(C)CCC(=O)C(C)(C)[C@@H]5CC[C@@]4(C)[C@]3(C)CC[C@@]12C(=O)O [LANTADENE A] | 4.80 | < 4.00 | 4.38 | 4.35 | 4.79
CC(C)=CC(=O)O[C@@H]1CC(C)(C)C[C@@H]2C3=CC[C@@H]4[C@@]5(C)CCC(=O)C(C)(C)[C@@H]5CC[C@@]4(C)[C@]3(C)CC[C@]21C(=O)O [LANTADENE B] | 4.60 | < 4.00 | 4.94 | 4.36 | 4.79
